This note sets out measurements from ChEMBL document CHEMBL1147263, “New cinnamylphenols from Dalbergia species with cancer chemopreventive activity” (J Nat Prod, 2003).

Molecules are shown by their SMILES. A value given as a limit tells only on which side of the number the result lay.

Data set [1] is described as follows: Inhibition of 12-O-tetradecanoylphorbol-13-acetate-induced EBV-early antigen activation in human Raji cells assessed per 32 pmol TPA. The class given is cell-based, human gammaherpesvirus 4. The method in brief:
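IC50 given as the mol ratio of compound to TPA giving 50% inhibition of EBV-EA activation versus the TPA-only control (32 pmol TPA = 100%). Raji cells were kept in RPMI 1640/10% FCS with 4 mM n-butyric acid and DMSO-dissolved compound at 10–1000 mol ratio, 48 h, 37 °C. EA-positive cells were counted blind, ≥500 per assay.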

The test system of data set [2] is Raji. The experiment in a line: Inhibition of 12-O-tetradecanoylphorbol-13-acetate-induced EBV-early antigen activation in human Raji cells assessed as EA induction at 32 nmol relative to 12-O-tetradecanoylphorbol-13-acetate. As to conditions: human gammaherpesvirus 4. The arrangement: scale not given: the % may be the effect or the level left. The class given is cell-based. The method in brief:
(§1)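 Raji cells at 10^6 cells/mL resuspended in RPMI 1640 + 10% FCS containing 4 mM n-butyric acid, 32 pmol TPA (20 ng/mL in DMSO) and test compound in DMSO. Incubated 48 h at 37 °C. EA-positive cells scored blind, ≥500 cells per assay. Reported as % EBV-EA activation ± SD relative to the TPA-only control (100%).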

In data set [3] the test system is Raji. The experiment in a line: Inhibition of 12-O-tetradecanoylphorbol-13-acetate-induced EBV-early antigen activation in human Raji cells assessed as EA induction at 0.32 nmol relative to 12-O-tetradecanoylphorbol-13-acetate. The class given is cell-based. More on the design: scale not given: the % may be the effect or the level left. As to conditions: human gammaherpesvirus 4. The method in brief:
as §1

Data set [4] relates to Raji. Briefly: Inhibition of 12-O-tetradecanoylphorbol-13-acetate-induced EBV-early antigen activation in human Raji cells assessed as EA induction at 3.2 nmol relative to 12-O-tetradecanoylphorbol-13-acetate. The format is cell-based. More on the design: scale not given: the % may be the effect or the level left. As to conditions: human gammaherpesvirus 4. The method in brief: as §1

Data set [5] in a line: Cytotoxicity against human Raji cells assessed as cell viability at 0.32 nmol after 48 hrs by trypan blue staining method. As to conditions: read-out: Activity. The class given is cell-based. Summed up: (§2)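 Raji cells grown to 10^6 cells/mL, pelleted and resuspended in RPMI 1640 + 10% FCS with 4 mM n-butyric acid, 32 pmol TPA (20 ng/mL) and test compound in DMSO (mol ratio to TPA 10–1000, i.e. 0.32–32 nmol). Incubated 48 h at 37 °C. Viability then counted on a hemocytometer with Trypan Blue. ≥60% survival required for valid EA readings.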

Data set [6] is described as follows: Cytotoxicity against human Raji cells assessed as cell viability at 16 nmol after 48 hrs by trypan blue staining method. The class given is cell-based. As to conditions: read-out: Activity. The method in brief:
as §2

Data set [7] relates to Raji. The experiment in a line: Inhibition of 12-O-tetradecanoylphorbol-13-acetate-induced EBV-early antigen activation in human Raji cells assessed as EA induction at 16 nmol relative to 12-O-tetradecanoylphorbol-13-acetate. The format is cell-based. More on the design: scale not given: the % may be the effect or the level left. As to conditions: human gammaherpesvirus 4. The method in brief: as §1

A short description of data set [8]: Cytotoxicity against human Raji cells assessed as cell viability at 3.2 nmol after 48 hrs by trypan blue staining method. The format is cell-based. As to conditions: read-out: Activity. Summed up: as §2
Data set [9] can be described thus: Cytotoxicity against human Raji cells assessed as cell viability at 32 nmol after 48 hrs by trypan blue staining method. The class given is cell-based. As to conditions: read-out: Activity. Summed up: as §2

With `CC1=C(/C=C/C(C)=C/C=C/C(C)=C/C=C/C=C(C)/C=C/C=C(C)/C=C/C2=C(C)CCCC2(C)C)C(C)(C)CCC1` [BETA CAROTENE], the IC50 in data set [1] is on record as 400 molar ratio. Moreover, the Activity is 9.1% with Raji [2] and 100% in the data set on Raji [3].

As for `COc1c(O)cccc1/C=C/Cc1ccc(O)c(OC)c1OC` [DALBERATIN A], the Activity worked out at 63.6% in the data set on Raji [4], 0% in the data set on Raji [2], 18.5% in the data set with Raji [7] and 85.1% in the data set with Raji [3]. The same compound displayed an IC50 in data set [1] of 213 molar ratio. In addition, the viability at 48 h, 0.32 nmol in data set [5] is greater than 80%. The viability at 48 h, 16 nmol in [6] was greater than 80%. Moreover, the viability at 48 h, 3.2 nmol in data set [8] is greater than 80%. For the same compound, the viability at 48 h, 32 nmol in [9] was 60%.

As to `COc1ccc(O)c(/C=C/Cc2ccc(O)c(OC)c2OC)c1` [DALBERATIN B], the Activity with Raji [4] turned out to be 68.3%; in the data set on Raji [2] it was 0%; in the data set with Raji [7], 31.1%; in the data set with Raji [3], 91.7%. The same compound gave an IC50 in data set [1] of 303 molar ratio. Moreover, the viability at 48 h, 0.32 nmol in [5] was greater than 80%. Besides, the viability at 48 h, 16 nmol in data set [6] is greater than 80%. The viability at 48 h, 3.2 nmol in [8] is greater than 80%. Further, in [9], the viability at 48 h, 32 nmol is 70%.

In the case of `COc1ccc(C/C=C/c2cccc(O)c2OC)c(OC)c1O` [DALBERATIN C], the Activity in the data set on Raji [4] turned out to be 65%; in the data set with Raji [2], 0%; with Raji [7], 20.9%; in the data set with Raji [3] it was 86.7%. Further, in [1], the IC50 was found to be 223 molar ratio. Moreover, the viability at 48 h, 0.32 nmol in data set [5] is greater than 80%. For the same compound, the viability at 48 h, 16 nmol in [6] is greater than 80%. In addition, the viability at 48 h, 3.2 nmol in [8] is greater than 80%. In addition, in data set [9], the viability at 48 h, 32 nmol is 60%.

On to `COc1c(O)cccc1/C=C/Cc1ccc(O)c(O)c1OC` [DALBERATIN E], for which the Activity is 60.3% in the data set on Raji [4], 0% in the data set with Raji [2], 16.4% in the data set on Raji [7] and 82% in the data set with Raji [3]. Also, in [1], the IC50 was 209 molar ratio. In data set [5], the viability at 48 h, 0.32 nmol was greater than 80%. Also, the viability at 48 h, 16 nmol in data set [6] was greater than 80%. Further, the viability at 48 h, 3.2 nmol in data set [8] is greater than 80%. In data set [9], the viability at 48 h, 32 nmol worked out at 70%.
